Converted amounts (≈) assume the structure as drawn. The source made the active and inactive calls. No cut-off for these calls is given here.
Assays:
[1] = Stability in tris buffer at pH 7.4 at 1 uM after 2 hrs by LC-MS/MS method; format: physicochemical; details: pH 7.4, 2 h
Method in brief: (§1)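 Stability tested in simulated gastric fluid (pH 1.2), simulated intestinal fluid (pH 6.8) and 50 mM tris buffer (pH 7.4) using literature protocols.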

Galleria mellonella = assay: Toxicity in Galleria mellonella larvae assessed as decrease in survival at 0.5 times MIC after 96 hrs; format: organism-based; details: in vivo
Staphylococcus aureus [2] = assay: Antibacterial activity against methicillin-resistant Staphylococcus aureus USA300 JE2 at 10 times MIC after 6 days by Kirby Bauer method; format: functional, organism-based
Method in brief: (§2)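 Mutant-resistance disc assay. Culture grown in Mueller Hinton broth for 4 h, diluted to 1.5 × 10^8 CFU/mL (0.5 McFarland) and spread on Mueller Hinton agar. 6 mm paper discs loaded with compound in DMSO at 10 × MIC. Plates at 37 °C. Inhibition zone diameter read at 24 h. Plates then kept 6 days and checked for colonies growing inside the zone.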

Staphylococcus aureus [3] = assay: Induction of membrane damage of methicillin-resistant Staphylococcus aureus USA300 JE2 at MIC after 18 hrs by propidium iodide staining-based flow cytometric method; format: functional, organism-based
Method in brief: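 Flow cytometry membrane-permeability assay. […] Propidium iodide stock at 1 mg/mL added, held 15–20 min in the dark, then cells washed three times and resuspended in PBS. Controls: PI-stained untreated cells and cells treated with 70% ethanol.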

Escherichia coli [4] = assay: Antibacterial activity against Escherichia coli K-12 after 24 hrs by broth microdilution method; format: functional
Method in brief: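 Broth microdilution per ASM Clinical Microbiology Procedures Handbook (3rd ed.); 1 mg/mL DMSO stock serially 2-fold diluted in Mueller Hinton broth with 5% DMSO; inoculum from direct colony suspension at 0.5 McFarland; static incubation 37 °C, 24 h. MIC = lowest concentration without visible growth (eye and OD600). Vancomycin and gentamicin positive controls, medium negative control; triplicate.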

Escherichia coli [5] = assay: Induction of membrane damage of Escherichia coli K-12 at 2 times MIC after 18 hrs by transmission electron microscopic method; format: functional, organism-based
Staphylococcus aureus [6] = assay: Induction of biofilm dispersion of methicillin-resistant Staphylococcus aureus USA300 JE2 at 2 times MIC after 24 hrs by crystal violet staining-based assay relative to control; format: functional
Method in brief: (§3)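 Preformed-biofilm dispersion. Gelatin-coated wells seeded with 1 × 10^6 CFU/mL in TSB with 0.5% glucose and grown 24 h at 37 °C. Medium replaced with 2-fold dilutions in fresh TSB with 0.5% glucose, then a further 24 h at 37 °C. Biofilm fixed with methanol, stained with 0.1% crystal violet, dissolved in methanol:acetic acid:water 4:1:5 and read at OD540.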

[7] = Stability in simulated intestinal fluid at pH 6.8 at 1 uM after 2 hrs by LC-MS/MS method; format: ADME; details: simulated gi fluid, pH 6.8, 2 h; method in brief: as §1
[8] = Stability in simulated gastric fluid at pH1.2 at 1 uM after 2 hrs by LC-MS/MS method; format: ADME; details: simulated gi fluid, pH 1.2, 2 h; method in brief: as §1
Staphylococcus aureus [9] = assay: Inhibition of biofilm formation of methicillin-resistant Staphylococcus aureus USA300 JE2 at MIC after 24 hrs by crystal violet staining-based assay relative to control; format: functional
Method in brief: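 Biofilm formation inhibition. Gelatin-coated wells received 2-fold dilutions in TSB with 0.5% glucose plus cells at 2 × 10^6 CFU/mL from fresh culture. Incubated at 37 °C for 24 h. Wells gently rinsed, stained with 0.1% crystal violet for 10 min, destained in methanol:acetic acid:water 4:1:5 and read at OD540.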

[10] = Metabolic stability in human liver S9 fraction at 1 uM after 5 to 60 mins by LC-MS/MS method; format: ADME, subcellular; details: s9, 1 µM
Method in brief: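 Compounds incubated with human liver S9 fraction, covering phase I and phase II enzymes; depletion followed over incubation time as percent remaining. Mean ± S.D., n = 3.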

Staphylococcus aureus [11] = assay: Induction of membrane damage of methicillin-resistant Staphylococcus aureus USA300 JE2 at 2 times MIC after 18 hrs by transmission electron microscopic method; format: functional, organism-based
Method in brief: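 TEM. […] Cells washed three times in PBS, then fixed in 2% glutaraldehyde with 2% paraformaldehyde in 0.1 M phosphate buffer.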

Staphylococcus aureus [12] = assay: Induction of biofilm dispersion of methicillin-resistant Staphylococcus aureus USA300 JE2 at MIC after 24 hrs by crystal violet staining-based assay relative to control; format: functional; method in brief: as §3
Staphylococcus aureus [13] = assay: Antibacterial activity against methicillin-resistant Staphylococcus aureus USA300 JE2 after 24 hrs by broth microdilution method; format: functional; details: USA300 JE2, 24 h
Method in brief: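 Broth microdilution. Test material taken from a 1 mg/mL DMSO stock and serially diluted 2-fold in Mueller Hinton broth containing 5% DMSO. Wells inoculated with a direct colony suspension at 0.5 McFarland, then incubated statically at 37 °C for 24 h. MIC is the lowest concentration with no growth, read by eye and by OD600. Vancomycin and gentamicin as positive controls. Run in triplicate.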

[14] = Cytotoxicity against HCEC after 24 hrs by MTT assay; design: species or system Homo sapiens
Method in brief: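 HCEC cells grown in HCEC medium at 37 °C in a hypoxia chamber, seeded 6000 cells/well, left 24 h, then exposed 24 h to 200, 100, 50, 25, 12.5, 6.25 or 0 (vehicle) µg/mL. MTT added from a 2 mg/mL stock for 2 h, formazan dissolved in DMSO, absorbance read at 570 nm.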

Staphylococcus aureus [15] = assay: Bacteriostatic activity against methicillin-resistant Staphylococcus aureus USA300 JE2 at 3 times MIC after 1 to 24 hrs by time killing assay; format: functional, organism-based
Method in brief: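 Time-kill. Culture grown in Mueller Hinton broth at 37 °C for 6 h, adjusted to about 7.5 × 10^6 CFU/mL and exposed to 3 × MIC at 37 °C. Samples taken at 0, 1, 2, 3, 4, 6 and 24 h, serially diluted 10-fold in 0.9% saline and plated on Mueller Hinton agar for 24 h at 37 °C. Colonies counted and plotted as log CFU/mL. Triplicate.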

Staphylococcus aureus [16] = assay: Antibacterial activity against methicillin-resistant Staphylococcus aureus USA300 JE2 at 10 times MIC after 24 hrs by Kirby Bauer method; format: functional; method in brief: as §2

Compound	MIC (Escherichia coli [4]; K-12, 24 h) [µg/mL]	MIC (Staphylococcus aureus [13]) [µg/mL]	also measured
CS(=O)(=O)NC(=O)c1cccc2nc3c(Cl)ccc(Cl)c3nc12	64 (≈ 173 µM)	16 (≈ 43.2 µM)	Stability [1]: Stable; Activity (Galleria mellonella): Non-Toxic; Activity (Staphylococcus aureus [2]): Active; Activity (Staphylococcus aureus [3]): inactive; Activity (Escherichia coli [5]): inactive; Activity (Staphylococcus aureus [6]): 61%; Stability [7]: Stable; Stability [8]: Stable; inhibition (INH) (Staphylococcus aureus [9]): 82%; Stability [10]: Stable; Activity (Staphylococcus aureus [11]): inactive; Activity (Staphylococcus aureus [12]): 42%; IC50 [14]: 208 µM; Activity (Staphylococcus aureus [15]): Active; diameter of the inhibition zone (DIZ) (Staphylococcus aureus [16]): 19 mm
N#CNC(=O)c1cccc2nc3cccc(Cl)c3nc12	128 (≈ 453 µM)	128 (≈ 453 µM)	
GENTAMICIN			MIC (Escherichia coli [4]): 0.25 µg/mL
COC(=O)c1cccc2nc3cccc(OC)c3nc12	128 (≈ 477 µM)	128 (≈ 477 µM)	
COC(=O)c1cccc2nc3cc(Br)cc(OC)c3nc12	128 (≈ 369 µM)	128 (≈ 369 µM)	
O=C(O)c1cccc2nc3c(Cl)ccc(Cl)c3nc12	128 (≈ 437 µM)	64 (≈ 218 µM)	
NC(=O)c1cccc2nc3cccc(Cl)c3nc12	128 (≈ 497 µM)	> 256	
NC(=O)c1cccc2nc3c(Cl)ccc(Cl)c3nc12	32 (≈ 110 µM)	128 (≈ 438 µM)	
O=C(NO)c1cccc2nc3cccc(Cl)c3nc12	128 (≈ 468 µM)	32 (≈ 117 µM)	
N#Cc1cccc2nc3cccc(Cl)c3nc12	64 (≈ 267 µM)	> 256	
CN(C(=O)c1cccc2nc3ccccc3nc12)S(C)(=O)=O	128 (≈ 406 µM)	256 (≈ 812 µM)	
CS(=O)(=O)NC(=O)c1cccc2nc3cccc(F)c3nc12	128 (≈ 401 µM)	64 (≈ 200 µM)	
COc1ccc2nc3c(C(=O)O)cccc3nc2c1	64 (≈ 252 µM)	256 (≈ 1010 µM)	
CN(C(=O)c1cccc2nc3cccc(Cl)c3nc12)S(C)(=O)=O	64 (≈ 183 µM)	> 256	
Cc1cccc2nc3cccc(C(=O)NS(C)(=O)=O)c3nc12	32 (≈ 101 µM)	32 (≈ 101 µM)	Activity (Staphylococcus aureus [2]): Active

From ChEMBL document CHEMBL4138243, “Synthesis, biological evaluation, and metabolic stability of phenazine derivatives as antibacterial agents” (Eur J Med Chem, 2018)
